≈ marks a conversion by molar mass, not a printed value.
Legend:
Format in all cases: functional
[1] = tested on: Acinetobacter baumannii; test: Antimicrobial activity against Acinetobacter baumannii isolate 17 at pH 7.2
Summary of the method: (§1)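 MIC by agar dilution on Mueller-Hinton agar under standard conditions (pH 7.2), against isolates with characterized gyrA/parC genes. Agar pH was checked after solidifying. Plates for both drugs were prepared the same day from freshly made media, and MICs were determined simultaneously with the pH 5.8 set.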

[2] = tested on: Acinetobacter baumannii; test: Antimicrobial activity against Acinetobacter baumannii isolate 35 harboring GyrA Ser83-Leu mutation at pH 7.2
Summary of the method: (§2)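 Agar dilution MIC on Mueller-Hinton agar. For the acidic condition, HCl was added to bring the agar to pH 5.8 before pouring the antibiotic plates, and the pH was checked after the agar set. The standard condition was pH 7.2. Both drugs' plates were made the same day from fresh medium, and MICs were read at the same time.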

[3] = tested on: Acinetobacter baumannii; test: Antimicrobial activity against Acinetobacter baumannii isolate 10 at pH 5.8
Summary of the method: (§3)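 MIC by agar dilution on Mueller-Hinton agar acidified to pH 5.8 with HCl before antibiotic-containing plates were poured. Agar pH was rechecked once the agar had solidified. Isolates had characterized gyrA/parC genes. Plates for both drugs were made the same day from fresh media, and MICs were read in parallel with the standard-pH set.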

[4] = tested on: Acinetobacter baumannii; test: Antimicrobial activity against Acinetobacter baumannii isolate 11 at pH 5.8; summary of the method: as §3
[5] = tested on: Acinetobacter baumannii; test: Antimicrobial activity against Acinetobacter baumannii isolate 49 harboring GyrA Ser83-Leu and ParC Ser80-Leu mutation at pH 5.8; summary of the method: as §2
[6] = tested on: Acinetobacter baumannii; test: Antimicrobial activity against Acinetobacter baumannii isolate 42 harboring GyrA Ser83-Leu mutation at pH 5.8; summary of the method: as §2
[7] = tested on: Acinetobacter baumannii; test: Antimicrobial activity against Acinetobacter baumannii isolate 49 harboring GyrA Ser83-Leu and ParC Ser80-Leu mutation at pH 7.2; summary of the method: as §2
[8] = tested on: Acinetobacter baumannii; test: Antimicrobial activity against Acinetobacter baumannii isolate 8 at pH 5.8
Summary of the method: (§4)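 Agar dilution MIC on Mueller-Hinton agar acidified to pH 5.8 with HCl before the antibiotic-containing plates were poured. Agar pH was checked after solidifying. Plates were made the same day from fresh medium. Both fluoroquinolones were tested simultaneously against A. baumannii isolates with characterized gyrA/parC genes. MICs are in μg/ml.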

[9] = tested on: Acinetobacter baumannii; test: Antimicrobial activity against Acinetobacter baumannii isolate 66 harboring GyrA Ser83-Leu mutation at pH 7.2
Summary of the method: (§5)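 Agar dilution MIC on Mueller-Hinton agar under standard conditions (pH 7.2). Antibiotic-containing plates were made the same day from freshly prepared medium. Agar pH was checked after solidifying. Both fluoroquinolones were tested simultaneously against A. baumannii isolates with characterized gyrA/parC genes. MICs are in μg/ml.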

[10] = tested on: Acinetobacter baumannii; test: Antimicrobial activity against Acinetobacter baumannii isolate 30 harboring GyrA Ser83-Leu mutation at pH 7.2; summary of the method: as §1
[11] = tested on: Acinetobacter baumannii; test: Antimicrobial activity against Acinetobacter baumannii isolate 23 harboring GyrA Glu87-Gly mutation at pH 7.2; summary of the method: as §1
[12] = tested on: Acinetobacter baumannii; test: Antimicrobial activity against Acinetobacter baumannii isolate 47 harboring GyrA Ser83-Leu and ParC Ser80-Phe mutation at pH 5.8; summary of the method: as §2
[13] = tested on: Acinetobacter baumannii; test: Antimicrobial activity against Acinetobacter baumannii isolate 9 at pH 5.8; summary of the method: as §4
[14] = tested on: Acinetobacter baumannii; test: Antimicrobial activity against Acinetobacter baumannii isolate 57 harboring GyrA Ser83-Leu and ParC Ser80-Phe mutation at pH 7.2; summary of the method: as §5
[15] = tested on: Acinetobacter baumannii; test: Antimicrobial activity against Acinetobacter baumannii isolate 56 harboring GyrA Ser83-Leu and ParC Ser80-Leu mutation at pH 5.8; summary of the method: as §4
[16] = tested on: Acinetobacter baumannii; test: Antimicrobial activity against Acinetobacter baumannii isolate 45 harboring GyrA Ser83-Leu and ParC Ser80-Leu mutation at pH 5.8; summary of the method: as §2
[17] = tested on: Acinetobacter baumannii; test: Antimicrobial activity against Acinetobacter baumannii isolate 56 harboring GyrA Ser83-Leu and ParC Ser80-Leu mutation at pH 7.2; summary of the method: as §5
[18] = tested on: Acinetobacter baumannii; test: Antimicrobial activity against Acinetobacter baumannii isolate 25 harboring GyrA Ser83-Leu mutation at pH 5.8; summary of the method: as §3
[19] = tested on: Acinetobacter baumannii; test: Antimicrobial activity against Acinetobacter baumannii isolate 59 harboring GyrA Ser83-Leu and ParC Glu84-Lys mutation at pH 7.2; summary of the method: as §5
[20] = tested on: Acinetobacter baumannii; test: Antimicrobial activity against Acinetobacter baumannii isolate 7 at pH 5.8; summary of the method: as §4
[21] = tested on: Acinetobacter baumannii; test: Antimicrobial activity against Acinetobacter baumannii isolate 20 harboring GyrA Ser83-Leu mutation at pH 7.2; summary of the method: as §1
[22] = tested on: Acinetobacter baumannii; test: Antimicrobial activity against Acinetobacter baumannii isolate 14 at pH 5.8; summary of the method: as §3
[23] = tested on: Acinetobacter baumannii; test: Antimicrobial activity against Acinetobacter baumannii isolate 43 harboring GyrA Ser83-Leu mutation at pH 5.8; summary of the method: as §2
[24] = tested on: Acinetobacter baumannii; test: Antimicrobial activity against Acinetobacter baumannii isolate 28 harboring GyrA Ser83-Leu mutation at pH 5.8; summary of the method: as §3
[25] = tested on: Acinetobacter baumannii; test: Antimicrobial activity against Acinetobacter baumannii isolate 4 at pH 5.8
Summary of the method: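 Agar dilution MIC on Mueller-Hinton agar acidified with HCl before pouring antibiotic plates; agar pH checked after setting. Isolate has characterized gyrA/parC genes. Plates made the same day from fresh medium, and both drugs tested at the same time. Read-out: MIC (μg/ml).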

[26] = tested on: Acinetobacter baumannii; test: Antimicrobial activity against Acinetobacter baumannii isolate 43 harboring GyrA Ser83-Leu mutation at pH 7.2; summary of the method: as §2
[27] = tested on: Acinetobacter baumannii; test: Antimicrobial activity against Acinetobacter baumannii isolate 54 harboring GyrA Ser83-Leu and ParC Ser80-Leu mutation at pH 5.8; summary of the method: as §2
[28] = tested on: Acinetobacter baumannii; test: Antimicrobial activity against Acinetobacter baumannii isolate 57 harboring GyrA Ser83-Leu and ParC Ser80-Phe mutation at pH 5.8; summary of the method: as §4
[29] = tested on: Acinetobacter baumannii; test: Antimicrobial activity against Acinetobacter baumannii isolate 27 harboring GyrA Ser83-Leu mutation at pH 5.8; summary of the method: as §3
[30] = tested on: Acinetobacter baumannii; test: Antimicrobial activity against Acinetobacter baumannii isolate 10 at pH 7.2; summary of the method: as §1
[31] = tested on: Acinetobacter baumannii; test: Antimicrobial activity against Acinetobacter baumannii isolate 51 harboring GyrA Ser83-Leu and ParC Ser80-Leu mutation at pH 5.8; summary of the method: as §2
[32] = tested on: Acinetobacter baumannii; test: Antimicrobial activity against Acinetobacter baumannii isolate 6 at pH 7.2; summary of the method: as §5
[33] = tested on: Acinetobacter baumannii; test: Antimicrobial activity against Acinetobacter baumannii isolate 44 harboring GyrA Ser83-Leu and ParC Glu84-Lys mutation at pH 5.8; summary of the method: as §2
[34] = tested on: Acinetobacter baumannii; test: Antimicrobial activity against Acinetobacter baumannii isolate 62 harboring GyrA Ser83-Leu and ParC Ser80-Leu mutation at pH 5.8; summary of the method: as §4
[35] = tested on: Acinetobacter baumannii; test: Antimicrobial activity against Acinetobacter baumannii isolate 3 at pH 5.8; summary of the method: as §3
[36] = tested on: Acinetobacter baumannii; test: Antimicrobial activity against Acinetobacter baumannii isolate 53 harboring GyrA Ser83-Leu and ParC Ser80-Leu mutation at pH 5.8; summary of the method: as §2
[37] = tested on: Acinetobacter baumannii; test: Antimicrobial activity against Acinetobacter baumannii isolate 33 harboring GyrA Ser83-Leu mutation at pH 5.8; summary of the method: as §2
[38] = tested on: Acinetobacter baumannii; test: Antimicrobial activity against Acinetobacter baumannii isolate 53 harboring GyrA Ser83-Leu and ParC Ser80-Leu mutation at pH 7.2; summary of the method: as §2
[39] = tested on: Acinetobacter baumannii; test: Antimicrobial activity against Acinetobacter baumannii isolate 31 harboring GyrA Ser83-Leu mutation at pH 7.2; summary of the method: as §1
[40] = tested on: Acinetobacter baumannii; test: Antimicrobial activity against Acinetobacter baumannii isolate 32 harboring GyrA Ser83-Leu mutation at pH 5.8; summary of the method: as §2

SMILES | MIC [1] | MIC [2] | MIC [3] | MIC [4] | MIC [5] | MIC [6] | MIC [7] | MIC [8] | MIC [9] | MIC [10] | MIC [11] | MIC [12] | MIC [13] | MIC [14] | MIC [15] | MIC [16] | MIC [17] | MIC [18] | MIC [19] | MIC [20] | also measured
O=C(O)c1cn(C2CC2)c2cc(N3CCNCC3)c(F)cc2c1=O [CIPROFLOXACIN] | 1 µg/mL (≈ 3.02 µM) | 8 µg/mL (≈ 24.1 µM) | 2 µg/mL (≈ 6.04 µM) | 4 µg/mL (≈ 12.1 µM) | > 128 µg/mL | > 128 µg/mL | 128 µg/mL (≈ 386 µM) | 2 µg/mL (≈ 6.04 µM) | 32 µg/mL (≈ 96.6 µM) | 8 µg/mL (≈ 24.1 µM) | 4 µg/mL (≈ 12.1 µM) | > 128 µg/mL | 2 µg/mL (≈ 6.04 µM) | 128 µg/mL (≈ 386 µM) | > 128 µg/mL | > 128 µg/mL | 128 µg/mL (≈ 386 µM) | 32 µg/mL (≈ 96.6 µM) | 128 µg/mL (≈ 386 µM) | 2 µg/mL (≈ 6.04 µM) | MIC [21]: 2 µg/mL (≈ 6.04 µM); MIC [22]: 4 µg/mL (≈ 12.1 µM); MIC [23]: > 128 µg/mL; MIC [24]: 32 µg/mL (≈ 96.6 µM); MIC [25]: 1 µg/mL (≈ 3.02 µM); MIC [26]: 32 µg/mL (≈ 96.6 µM); MIC [27]: > 128 µg/mL; MIC [28]: > 128 µg/mL; MIC [29]: 32 µg/mL (≈ 96.6 µM); MIC [30]: 0.25 µg/mL (≈ 0.754 µM); MIC [31]: > 128 µg/mL; MIC [32]: 0.12 µg/mL (≈ 0.362 µM); MIC [33]: > 128 µg/mL; MIC [34]: > 128 µg/mL; MIC [35]: 2 µg/mL (≈ 6.04 µM); MIC [36]: > 128 µg/mL; MIC [37]: 128 µg/mL (≈ 386 µM); MIC [38]: 128 µg/mL (≈ 386 µM); MIC [39]: 8 µg/mL (≈ 24.1 µM); MIC [40]: 32 µg/mL (≈ 96.6 µM)
N#Cc1c(N2C[C@@H]3NCCO[C@H]3C2)c(F)cc2c(=O)c(C(=O)O)cn(C3CC3)c12 [FINAFLOXACIN] | 1 µg/mL (≈ 2.51 µM) | 16 µg/mL (≈ 40.2 µM) | 0.12 µg/mL (≈ 0.301 µM) | 0.06 µg/mL (≈ 0.151 µM) | 2 µg/mL (≈ 5.02 µM) | 2 µg/mL (≈ 5.02 µM) | 16 µg/mL (≈ 40.2 µM) | 0.12 µg/mL (≈ 0.301 µM) | 16 µg/mL (≈ 40.2 µM) | 8 µg/mL (≈ 20.1 µM) | 8 µg/mL (≈ 20.1 µM) | 4 µg/mL (≈ 10 µM) | 0.12 µg/mL (≈ 0.301 µM) | 32 µg/mL (≈ 80.3 µM) | 4 µg/mL (≈ 10 µM) | 2 µg/mL (≈ 5.02 µM) | 32 µg/mL (≈ 80.3 µM) | 2 µg/mL (≈ 5.02 µM) | 64 µg/mL (≈ 161 µM) | 0.06 µg/mL (≈ 0.151 µM) | MIC [21]: 1 µg/mL (≈ 2.51 µM); MIC [22]: 0.25 µg/mL (≈ 0.628 µM); MIC [23]: 2 µg/mL (≈ 5.02 µM); MIC [24]: 1 µg/mL (≈ 2.51 µM); MIC [25]: 0.03 µg/mL (≈ 0.0753 µM); MIC [26]: 16 µg/mL (≈ 40.2 µM); MIC [27]: 4 µg/mL (≈ 10 µM); MIC [28]: 4 µg/mL (≈ 10 µM); MIC [29]: 1 µg/mL (≈ 2.51 µM); MIC [30]: 0.25 µg/mL (≈ 0.628 µM); MIC [31]: 2 µg/mL (≈ 5.02 µM); MIC [32]: 0.25 µg/mL (≈ 0.628 µM); MIC [33]: 4 µg/mL (≈ 10 µM); MIC [34]: 8 µg/mL (≈ 20.1 µM); MIC [35]: 0.06 µg/mL (≈ 0.151 µM); MIC [36]: 2 µg/mL (≈ 5.02 µM); MIC [37]: 1 µg/mL (≈ 2.51 µM); MIC [38]: 32 µg/mL (≈ 80.3 µM); MIC [39]: 16 µg/mL (≈ 40.2 µM); MIC [40]: 1 µg/mL (≈ 2.51 µM)
